Test results as given in ChEMBL document CHEMBL1124734, “Chalcogenapyrylium dyes as photochemotherapeutic agents. 2. Tumor uptake, mitochondrial targeting, and singlet-oxygen-induced inhibition of cytochrome c oxidase” (J Med Chem, 1990).

How the values were obtained:
[1] = Ability to inhibit the Mitochondrial cytochrome c Oxidase in isolated mitochondrial suspensions from R3230AC rat mammary adenocarcinomas; design: concentration or dose not given beside the values; conditions: concentration not given here
Summary of the method: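 Mitochondria isolated from subcutaneously transplanted R3230AC tumors in female Fischer 344 rats and stored at -70 °C. They were diluted in sucrose/KCl buffer (pH 7.4) to give a 0.45-0.60/min absorbance change of cytochrome c at 550 nm. Dye (10 μM) was added for 5 min in the dark at room temperature, then mitochondria were pelleted and resuspended. Samples were matched by absorbance (~1.5 OD) and irradiated with 375–800 nm light. The initial inhibition rate was taken over the first 5 min of exposure.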

[2] = Partition coefficient (logP); assay type: physicochemical; conditions: octanol/water
Summary of the method: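 Partitioning measured between n-octanol and water.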

SMILES	inhibition [1] [%]	logP [2]
CC(C)(C)C1=CC(=C/C=C/c2cc(C(C)(C)C)[te+]c(C(C)(C)C)c2)C=C(C(C)(C)C)[Se]1	3	2.41
CC(C)(C)C1=CC(=C/C=C/c2cc(C(C)(C)C)[s+]c(C(C)(C)C)c2)C=C(C(C)(C)C)S1	0.045	1.97
CC(C)(C)C1=CC(=C/C=C/c2cc(C(C)(C)C)[se+]c(C(C)(C)C)c2)C=C(C(C)(C)C)O1	2.55	
CC(C)(C)C1=CC(=C/C=C/c2cc(C(C)(C)C)[se+]c(C(C)(C)C)c2)C=C(C(C)(C)C)S1	4.05	2.39
CC(C)(C)C1=CC(=C/C=C/c2cc(C(C)(C)C)[te+]c(C(C)(C)C)c2)C=C(C(C)(C)C)O1	10.9	2.41
CC(C)(C)C1=CC(=C/C=C/c2cc(C(C)(C)C)[se+]c(C(C)(C)C)c2)C=C(C(C)(C)C)[Se]1	4.2	1.92
CC(C)(C)C1=CC(=C/C=C/c2cc(C(C)(C)C)[o+]c(C(C)(C)C)c2)C=C(C(C)(C)C)O1	0	2.51
CC(C)(C)C1=CC(=C/C=C/c2cc(C(C)(C)C)[s+]c(C(C)(C)C)c2)C=C(C(C)(C)C)O1	0.03	
CC(C)(C)C1=CC(=C/C=C/c2cc(C(C)(C)C)[te+]c(C(C)(C)C)c2)C=C(C(C)(C)C)[Te]1		2.02
